Data on three compounds can be found in ChEMBL document CHEMBL2417381, “New anticancer agents mimicking protein recognition motifs” (J Med Chem, 2013).

SMILES strings stand for the structures. Calls of active or inactive are those of the source. The calls are words filed in the database; no cut-off is given here. Where only a bound is given, the exact number is not on record here.

For series [1], the system named is M14. The experiment in a line: Antiproliferative activity against human M14 cells assessed as cell viability incubated for 24 hrs followed by compound washout measured after 48 hrs by MTT assay. Type of series: functional, cell-based. An outline of the steps:
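M14 cells exposed for 24 h, then medium removed and cells resuspended in compound-free medium. Further incubation for 24 and 48 h, then viability read by MTT: 1 mg/mL for 1–3 h at 37 °C, formazan dissolved in DMSO, absorbance at 550 and 620 nm.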

Series [2] in a line: Solubility of the compound in phosphate buffer at pH 7.4 by UV-Visible spectrophotometry. Type of series: physicochemical. An outline of the steps: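 10 mM DMSO stock added one microlitre at a time, 10 min apart, to 20 mM phosphate buffer with 150 mM KCl, pH 7.4, at 25 °C. Precipitation followed as the rise in light-scattering absorbance over 500–900 nm.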
Series [3] deals with M14. The series is described as follows: Cell cycle arrest in human M14 cells assessed as accumulation at G2/M phase after 24 hrs by propidium iodide staining-based flow cytometry. The format is functional. The note with it: in the assay text read “accumulation at S phase” for “accumulation at G2/M phase”. An outline of the steps:
(§1)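 5 × 10^4 M14 cells cultured 24 h, then dosed and cultured a further 24 or 48 h. Permeabilized cells labelled 30 min at 4 °C with propidium iodide in 0.1% sodium citrate/0.1% Triton X-100, then analysed by flow cytometry. For cell cycle, 10,000 events per sample assigned to G0/G1, S and G2/M. Each determination repeated three times.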

For series [4], the system named is M14. The series is described as follows: Cell cycle arrest at G1/S phase in human M14 cells assessed as increase in cyclin A expression at IC50 after 24 hrs by Western blotting analysis. Type of series: functional, cell-based. An outline of the steps: (§2)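 Treated cells lysed in modified RIPA buffer (10 mM Tris-HCl pH 7.4, 150 mM NaCl, 1 mM EDTA, 1% NP40, 0.1% deoxycholate, 1 mM PMSF, protease inhibitors). Equal protein loads separated on 10–12% SDS-PAGE and blotted to nitrocellulose. Blocked in 10% milk/0.1% Tween-20, probed with anti-cyclin A or anti-p53 and HRP secondary; tubulin used as loading reference.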

Series [5] has as its system M14. The experiment in a line: Induction of apoptosis in human M14 cells assessed as accumulation of p53 in nuclear fraction after 48 hrs by Western blotting analysis relative to control. The format is functional, cell-based.
A further series deals with Jurkat. The series is described as follows: Antiproliferative activity against human Jurkat cells after 48 hrs by MTT assay. Type of series: functional, cell-based. In a few lines: (§3)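 Cells grown at 37 °C in DMEM with 25 mM glucose, 10% fetal calf serum, penicillin/streptomycin and 2 mmol/L glutamine. 5000 cells per well; after 24 h, exposed to 100 nM–100 µM for 24 and 48 h. MTT 1 mg/mL for 1–3 h at 37 °C, formazan dissolved in DMSO, absorbance read at 550 and 620 nm. IC50 from four-parameter sigmoidal nonlinear regression.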

The next series has as its system Huh-7. The experiment in a line: Antiproliferative activity against human HuH7 cells after 48 hrs by MTT assay. Type of series: functional, cell-based. To be noted: Huh-7, 48 h. In a few lines: as §3
Series [6] relates to M14. The experiment in a line: Cytostatic activity against human M14 cells at 5 to 10 uM after 24 hrs by trypan blue dye exclusion assay relative to control. Type of series: functional, cell-based. In a few lines:
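Exponentially growing M14 cells plated and grown 24 h. Then treated at 5 and 10 µM in 0.1% DMSO for 24, 48 or 72 h. Stained with 0.2% trypan blue and counted in a hemocytometer; percentage of dead cells calculated.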

Series [7] relates to M14. The experiment in a line: Induction of apoptosis in human M14 cells assessed as accumulation of p53 in nuclear fraction after 24 hrs by Western blotting analysis relative to control. The format is functional, cell-based.
The subject of series [8] is M14. The series is described as follows: Cell cycle arrest in human M14 cells assessed as accumulation at G0/G1 phase after 24 hrs by propidium iodide staining-based flow cytometry. The format is functional. The note with it: in the assay text read “accumulation at S phase” for “accumulation at G0/G1 phase”. In a few lines: as §1
Series [9] deals with M14. The experiment in a line: Cell cycle arrest in human M14 cells assessed as accumulation at S phase after 24 hrs by propidium iodide staining-based flow cytometry. Type of series: functional. An outline of the steps: as §1
Series [10] relates to M14. The series is described as follows: Cell cycle arrest at G1/S phase in human M14 cells assessed as increase in cyclin A expression at IC50 after 48 hrs by Western blotting analysis. Type of series: functional, cell-based. In a few lines:
as §2

A further series deals with MCF7. The series is described as follows: Antiproliferative activity against human MCF7 cells after 48 hrs by MTT assay. Type of series: functional, cell-based. The note with it: MCF7, 48 h. An outline of the steps:
as §3

Series [11] deals with Tumour suppressor p53/oncoprotein Mdm2 (Homo sapiens) (UniProt P04637+Q00987). The experiment in a line: Inhibition of human recombinant p53-MDM2 interaction assessed as p53 release by NMR spectroscopy relative to untreated control. The format is protein assay. In a few lines:
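Complex formed from refolded recombinant His-tagged human p53 (residues 1-312, expressed in E. coli BL21(DE3) RIL) and refolded MDM2, mixed 1:2, with excess MDM2 removed by gel filtration. Complex at 0.1 mM in 50 mM phosphate pH 7.4, 150 mM KCl, 5 mM DTT; formal protein:inhibitor molar ratio 1:1.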

The subject of a further series is RAW264.7. The series is described as follows: Antiproliferative activity against mouse RAW264.7 cells after 48 hrs by MTT assay. To be noted: RAW264.7, 48 h. Type of series: cell-based. An outline of the steps: as §3
The subject of series [12] is M14. The series is described as follows: Induction of p53 expression in human M14 cells after 24 hrs by Western blotting analysis. The format is functional, cell-based. In a few lines:
as §2

Series [13] concerns M14. The experiment in a line: Induction of apoptosis in human M14 cells after 48 hrs by propidium iodide staining-based flow cytometry. The format is functional, cell-based. In a few lines: as §1
The test system of series [14] is M14. The series is described as follows: Antiproliferative activity against human M14 cells after 48 hrs by MTT assay. Type of series: functional, cell-based. To be noted: M14, 48 h. An outline of the steps:
as §3

For series [15], the system named is M14. The experiment in a line: Cell cycle arrest at S phase in human M14 cells assessed as change in size of nucleus after 24 hrs by DAPI staining-based fluorescence microscopy. The format is functional. An outline of the steps: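 M14 cells grown on coverslips and dosed after 24 h. Fixed in 3.7% formaldehyde for 30 min, quenched with 0.1 M glycine, then DAPI-stained 20 min at room temperature. Nuclear areas measured by fluorescence microscopy image analysis. Mean ± SEM of at least twenty measurements; one-way ANOVA with Bonferroni post test.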

In series [16] the test system is M14. The series is described as follows: Induction of p53 expression in human M14 cells after 48 hrs by Western blotting analysis. Type of series: functional, cell-based. In a few lines:
as §2

Sequence of Tumour suppressor p53/oncoprotein Mdm2 (Homo sapiens) (P04637 whole entry, looked up, the tested form may be a part): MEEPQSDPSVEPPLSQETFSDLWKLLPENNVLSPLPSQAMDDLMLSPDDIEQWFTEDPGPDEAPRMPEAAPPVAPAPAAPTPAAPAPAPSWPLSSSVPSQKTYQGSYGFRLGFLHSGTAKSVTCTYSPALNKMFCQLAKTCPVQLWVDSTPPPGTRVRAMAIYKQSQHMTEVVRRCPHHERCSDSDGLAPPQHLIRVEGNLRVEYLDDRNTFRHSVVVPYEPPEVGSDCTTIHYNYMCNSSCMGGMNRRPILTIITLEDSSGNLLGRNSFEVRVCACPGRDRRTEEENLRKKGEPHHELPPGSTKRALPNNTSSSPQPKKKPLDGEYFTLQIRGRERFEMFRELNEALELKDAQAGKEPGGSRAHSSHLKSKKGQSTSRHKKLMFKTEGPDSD
Sequence of Tumour suppressor p53/oncoprotein Mdm2 (Homo sapiens) (Q00987 whole entry, looked up, the tested form may be a part): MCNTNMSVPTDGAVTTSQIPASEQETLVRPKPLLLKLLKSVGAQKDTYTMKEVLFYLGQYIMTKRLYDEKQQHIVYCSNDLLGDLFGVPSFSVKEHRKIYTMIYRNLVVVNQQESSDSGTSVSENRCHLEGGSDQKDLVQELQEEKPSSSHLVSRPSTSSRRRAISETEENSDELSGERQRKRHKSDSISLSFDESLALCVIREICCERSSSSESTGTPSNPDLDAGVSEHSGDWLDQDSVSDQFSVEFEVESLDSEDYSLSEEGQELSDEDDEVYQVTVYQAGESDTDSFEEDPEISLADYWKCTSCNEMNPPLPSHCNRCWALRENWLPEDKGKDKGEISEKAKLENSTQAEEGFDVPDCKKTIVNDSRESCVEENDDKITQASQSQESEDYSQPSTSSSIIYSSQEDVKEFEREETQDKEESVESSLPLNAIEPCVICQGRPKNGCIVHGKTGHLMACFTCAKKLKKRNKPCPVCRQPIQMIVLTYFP

As for `Cc1ccc(Cn2c(C(=O)NCc3cccc(Cl)c3)cc(C(=O)c3ccccc3)c2C)cc1`, the result in the series with M14 [1], in the series with M14 [5], in the series on M14 [6] and with M14 [16] was inactive. The solubility in series [2] is not above 6.8 µM. In addition, the outcome in the series on M14 [3], with M14 [4], in the series with M14 [7], with M14 [8], with M14 [9] and in the series on M14 [10] was Active. Besides, the outcome with M14 [12], in the series on M14 [13] and with M14 [15] was Active. For the same compound, the IC50 with Jurkat is more than 100 µM; with Huh-7 it was more than 100 µM; in the series with MCF7, more than 100 µM; in the series on RAW264.7, more than 100 µM; in the series with M14 [14] it was 2.5 µM. The inhibition result in [11] was “inactive”.
As to `Cc1c(C(=O)c2ccccc2)cc(C(=O)NCc2cccc(Cl)c2)n1Cc1ccccc1`, the outcome with M14 [1], with M14 [5], in the series on M14 [6] and in the series on M14 [16] was inactive. Besides, the result with M14 [3], with M14 [4], in the series with M14 [7], in the series on M14 [8], in the series on M14 [9] and in the series on M14 [12] was Active. For the same compound, the result in the series with M14 [13] and in the series with M14 [15] was Active. The IC50 was more than 100 µM in the series on Jurkat; more than 100 µM in the series on Huh-7; more than 100 µM in the series with MCF7; more than 100 µM with RAW264.7; 7.5 µM in the series with M14 [14].
For `Cc1c(C(=O)c2ccccc2)cc(C(=O)NCc2cccc(I)c2)n1Cc1ccccc1`, the result in the series on M14 [1], with M14 [5], in the series on M14 [6] and in the series on M14 [16] was inactive. Further, the result in the series on M14 [3], in the series with M14 [4], in the series with M14 [7], with M14 [8], with M14 [9] and with M14 [10] was Active. Moreover, the result with M14 [12], in the series on M14 [13] and with M14 [15] was Active. For the same compound, the IC50 is more than 100 µM in the series with Jurkat; more than 100 µM with Huh-7; more than 100 µM in the series with MCF7; more than 100 µM in the series with RAW264.7; 5 µM in the series with M14 [14].
